According to ChEMBL document CHEMBL1140342, “Antitumor activity of C-methyl-beta-D-ribofuranosyladenine nucleoside ribonucleotide reductase inhibitors” (J Med Chem, 2005):

Columns and labels:
Format in all cases: functional, cell-based
HT-29 = assay: In vitro inhibitory activity against human colon carcinoma HT-29 cell line
In short: (§1)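 Cells kept in 10% FBS medium, RPMI 1640 for K562/K562IU and MEM alpha for HT-29/MCF-7; adherent lines trypsinized to single-cell suspension. Log-phase cells seeded at about 50 000 cells/mL, acclimatized 24 h, then exposed to compound dilutions (up to 100 μM) in triplicate for 48 h at 37 °C, 5% CO2. MTS/PMS tetrazolium reduction 3 h, A490; IC50 = concentration giving 50% growth inhibition.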

K562 [1] = assay: In vitro inhibitory activity against human leukemia K562IU cell line; in short: as §1
MCF7 = assay: In vitro inhibitory activity against human breast carcinoma MCF-7 cell line; in short: as §1
K562 [2] = assay: In vitro inhibitory activity against human myelogenous leukemia K562 cell line; in short: as §1

| SMILES | IC50 (HT-29) [µM] | IC50 (K562 [1]) [µM] | IC50 (MCF7) [µM] | IC50 (K562 [2]) [µM] |
| --- | --- | --- | --- | --- |
| C[C@]1(O)C(n2cnc3c(N)nc(Cl)nc32)O[C@H](CO)[C@H]1O (stereo partly drawn) | > 100 | > 100 | > 100 | > 100 |
| C[C@]1(O)C(n2cnc3c(NC4CC4)ncnc32)O[C@H](CO)[C@H]1O (stereo partly drawn) | > 100 | > 100 | > 100 | > 100 |
| CNc1ncnc2c1ncn2C1O[C@H](CO)[C@@H](O)[C@@]1(C)O (stereo partly drawn) | > 100 | > 100 | > 100 | > 100 |
| C[C@@]1(O)[C@H](O)[C@@H](CO)O[C@H]1n1cnc2c(N)ncnc21 | > 100 | > 100 | > 100 | 16 |
| OC[C@H]1O[C@@H](n2cnc3c(NC4CC4)ncnc32)C(O)[C@@H]1O (single isomer, unassigned) | > 100 | > 100 | 93.4 | > 100 |
| Nc1nc(Cl)nc2c1ncn2[C@@H]1O[C@H](CO)[C@@H](O)C1O (single isomer, unassigned) | 85.6 | 19.5 | 72.6 | 15.4 |
| C[C@@]1(n2cnc3c(N)ncnc32)O[C@H](CO)[C@@H](O)C1O (single isomer, unassigned) | > 100 | > 100 | > 100 | 53 |
| CNc1ncnc2c1ncn2[C@@H]1O[C@H](CO)[C@@H](O)C1O (single isomer, unassigned) | > 100 | > 100 | > 100 | > 100 |
| C[C@]1(O)C(O)[C@H](n2cnc3c(N)ncnc32)O[C@@H]1CO (single isomer, unassigned) | 23.2 | 38.3 | 17.5 | 18.2 |
| C[C@]1(O)C(O)C(n2cnc3c(N)nc(Cl)nc32)O[C@@H]1CO (single isomer, unassigned) | > 100 | > 100 | > 100 | > 100 |
| CNc1ncnc2c1ncn2C1O[C@H](CO)[C@@](C)(O)C1O (single isomer, unassigned) | 74.3 | 93.8 | 68.1 | 43.9 |
| C[C@]1(O)C(O)C(n2cnc3c(NC4CC4)ncnc32)O[C@@H]1CO (single isomer, unassigned) | > 100 | > 100 | > 100 | 73 |
